Screening results as filed in PubChem.
A selection: hits, their analogues and other compounds. The true share with any hit is near 12%.
CHOP inh: blocks CHOP induction under ER stress; AID 2732; 3.8% of 220,000 active; CHO-K1 CHOP-promoter luciferase, tunicamycin-induced, 15-18 h; inhibition, % at 10 µM;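 active means compounds that reduced the stress-induced luciferase reporter signal by more than about 70% of percent inhibition, limit read from the data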;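 further: 0% = tunicamycin plus vehicle and 100% = wells without tunicamycin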
Wee1 stabilizer: blocks degradation of human Wee1 kinase | reporter increase, % at 5 µM | 1.2% of 220,000 active | P30291 | HeLa Luc-Wee1K328M stability, luciferase luminescence; 100% = proteasome inhibitor MG132 effect | AID 1321;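 active means activation above the mean of all tested compounds plus 3 SD, set per screening run, cut at about 8.8% in these data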;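 further: cells exposed to compound for 20 h before luminescence read; 0% = DMSO alone and 100% = MG132 at 30 µM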
Target sequence (P30291 whole entry K328M): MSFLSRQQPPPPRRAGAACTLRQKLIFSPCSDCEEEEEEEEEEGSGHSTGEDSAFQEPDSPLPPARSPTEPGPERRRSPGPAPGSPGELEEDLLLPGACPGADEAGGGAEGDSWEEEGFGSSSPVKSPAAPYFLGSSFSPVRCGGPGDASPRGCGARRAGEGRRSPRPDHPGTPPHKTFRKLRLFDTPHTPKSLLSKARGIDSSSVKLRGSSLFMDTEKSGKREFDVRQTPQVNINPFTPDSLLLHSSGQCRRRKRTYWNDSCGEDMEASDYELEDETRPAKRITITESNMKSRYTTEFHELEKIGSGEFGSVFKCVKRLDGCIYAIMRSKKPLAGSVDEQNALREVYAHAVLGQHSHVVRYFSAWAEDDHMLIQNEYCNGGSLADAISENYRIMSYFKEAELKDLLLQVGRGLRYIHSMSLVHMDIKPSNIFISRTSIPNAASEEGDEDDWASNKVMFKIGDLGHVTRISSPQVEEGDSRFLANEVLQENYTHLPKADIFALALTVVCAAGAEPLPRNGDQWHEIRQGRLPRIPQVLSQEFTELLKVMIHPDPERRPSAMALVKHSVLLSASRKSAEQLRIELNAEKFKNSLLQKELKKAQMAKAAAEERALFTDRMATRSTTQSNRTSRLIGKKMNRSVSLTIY
L major viab: reduces viability of Leishmania major promastigotes | resazurin fluorescence viability | 9% of 200,000 active | inhibition, % at 10 µM;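 further: promastigotes grown with compound for 44 hours at 28 °C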
PKD1 inh: inhibitors of human PKD1 kinase | Q15139 | PKD1 kinase fluorescence polarization assay | inhibition, % (concentration not given with the values) | 0.056% of 200,000 active | AID 797
Rad51 HR inh: Rad51 (human) homologous recombination inhibition. hRad51 DNA strand exchange, fluorescence dequenching. inhibition, % at 10 µM. 0.085% of 200,000 active. AID 1385;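 active means inhibition above 40% at the single screening dose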;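 further: 0% = DMSO control wells and 100% = blanks with heterologous ssDNA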
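System: hRad51 filaments on single-stranded DNA; reagent: Fluorescein- and BHQ1-tagged 47-mer duplex; compound dosing: one concentration, 10 µM final; timing: filaments 15 min 37 °C, then compound 30 min; measured by: fluorescein emission 520 nm, excitation 485 nm; benchmarks: per-plate controls and blanks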
Arbovirus anti: antivirals against arbovirus infection. arbovirus infection cell-based antiviral screen. inhibition, % at 10 µM. 0.37% of 200,000 active. AID 1251; in the data active means inhibition above about 30%
Active calls of the source: *; . = not tested or not shown. Unless noted, no stated cut-off is given here; in the data, active means inhibition above about 50%; inactive means the rest.

SMILES | CHOP inh | Wee1 stabilizer | L major viab | PKD1 inh | Rad51 HR inh | Arbovirus anti
Cc1nnc(N(C)C(=O)c2ccc3c(c2)OCO3)s1 | -40 | -2 | -4 | -4 | 0 | 0
O=C(NCC(=O)N(c1cccnc1)C(C(=O)NC1CCCCC1)c1cccnc1)c1ccco1 (stereo unspecified) | -1 | 6 | -7 | 0 | 9 | 6
CCCNCc1cc(Br)ccc1OCC(=O)NCCc1ccccc1 | -5 | 3 | 52* | -4 | . | -7
CCNC(=O)NC(=O)C(C)Sc1nc2ccccc2n1CC(C)C (stereo unspecified) | 20 | -2 | 10 | -8 | -3 | -2
CCC(C)NC(=O)Cn1cnc([N+](=O)[O-])c1 (stereo unspecified) | -14 | 0 | 8 | -4 | -23 | -1
CN(C)c1ccc(N/C=C/C(=O)C(C)(C)C)cc1 | 43 | 4 | 54* | 1 | -1 | -10
COc1cc([N+](=O)[O-])ccc1NC(=O)CSc1n[nH]c(C(C)C)n1 | 15 | 0 | 2 | 0 | 4 | 19
CC(Sc1nnc2ccccn12)C(N)=O (stereo unspecified) | -12 | 6 | 13 | -4 | . | 4
CCOC(=O)c1ccc(NC(=S)N(CCCN2CCCCC2)Cc2ccco2)cc1 | 3 | 3 | 93* | 7 | 0 | -12
Clc1ccc(-c2csc3ncnc(Cl)c23)cc1 | 41 | 4 | 20 | 3 | -4 | 6
CCOC(=O)Cn1c(CN2CCN(C(c3ccccc3)c3ccccc3)CC2)nc2c1c(=O)n(C)c(=O)n2C | 30 | 0 | 53* | 0 | 6 | 2
Cc1cc2ccccc2n2c(SCC(=O)Nc3ccc(S(=O)(=O)N4CCCCC4)cc3)nnc12 | 0 | -4 | 4 | -5 | . | -5
CCOc1cccc(C(=O)Nc2ccccc2N2CCN(C(=O)C(C)C)CC2)c1 | 11 | 0 | 41 | -29 | -10 | 35*
COc1ccc(Br)cc1C(=O)Nc1ccccc1N1CCN(C(=O)c2ccccc2)CC1 | 11 | 3 | 55* | -7 | . | 1
CC(=O)Nc1nc(C)c(-c2csc(Nc3ccc(O)cc3)n2)s1 | -7 | 3 | 63* | 4 | 1 | -2
Cc1cc(N2CCCC2)ccc1/C=N/n1cnnc1 | 0 | 0 | 67* | 0 | -1 | -1
C=CCOc1nc(-c2ccncc2)nc2ccccc12 | 71* | 0 | 15 | 1 | 5 | -6
O=C(Nc1cccc(-c2nc3ncccc3o2)c1)c1ccccc1 | 22 | -3 | 100* | 2 | -8 | 16
O=C(COc1ccc(-c2ccccc2)cc1)N1CCN(C(=O)c2cccs2)CC1 | 17 | 2 | 2 | 2 | 27 | -11
Cc1ccc(/C=C2\Sc3ccccc3C2=O)s1 | 70* | 5 | 3 | -9 | -2 | 0
Cc1noc(C)c1COc1ccc(C(=O)OCC(=O)Nc2c(C)n(C)n(-c3ccccc3)c2=O)cc1 | -12 | -2 | -1 | -4 | -24 | 2
c1ccc(-c2nn3c(C4CCCCC4)nnc3s2)cc1 | 78* | -1 | 0 | 4 | -6 | -10
CCC(C(=O)OCC(=O)NC(=O)NC(C)(C)C)c1ccccc1 (stereo unspecified) | 76* | -4 | -2 | -2 | . | 2
Oc1[nH]c2ccc(Br)cc2c1N=NC(=S)NCC1CCCO1 (stereo unspecified) | 94* | -2 | . | . | 13 | .
CCOC(=O)C1CCCCN1Cc1ccc(OC)c(OC)c1 (stereo unspecified) | 26 | 2 | . | . | -3 | .
SMILES | CHOP inh | Wee1 stabilizer | L major viab | PKD1 inh | Rad51 HR inh | Arbovirus anti
CCc1nnc(NC(=O)COc2ccc(N(C)S(=O)(=O)c3ccc(C)cc3)cc2)s1 | 9 | 0 | -8 | -2 | 3 | 9
Cc1ccc(C(=O)Oc2ccc(Cl)c3cccnc23)cc1[N+](=O)[O-] | -5 | -2 | 98* | 5 | . | 12
O=C(CCCNC(=O)/C(=C/c1ccccc1F)NC(=O)c1ccccc1)OCc1ccccc1 | -2 | 2 | 21 | -4 | . | 1
FC(F)Oc1ccc(NC(=S)NCCc2ccccn2)cc1 | -19 | -1 | 0 | -4 | 8 | 12
COc1ccc(-c2cc(=O)[nH][nH]2)cc1OC | -6 | 1 | 84* | -9 | . | 1
CCc1cccc(CC)c1NC(=O)c1cc(CN2C(=O)c3ccccc3C2=O)ccc1OC | 56 | 0 | 88* | -2 | -1 | 4
